The values below come from ChEMBL document CHEMBL1125737, “Synthesis and anti-HIV activities of low molecular weight aurintricarboxylic acid fragments and related compounds” (J Med Chem, 1991).

The term IC50 denotes the concentration at which inhibition is half-maximal. Read a low IC50 as greater potency. In general, CC50 refers to the concentration that lowers cell viability or growth by half.

≈ marks a conversion by molar mass, not a printed value.

Data set [1] has as its system HuT78. Briefly: Inhibitory concentration that reduced the number of gaint cells by 50% between HIV-1 infected HUT-78 cells and uninfected MOLT-4 cells. To be noted: Homo sapiens. The format is functional, cell-based. Put shortly:
(§1)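 MOLT-4 cells were cocultured with an equal number of HUT-78/HTLV-IIIB or HUT-78/LAV-2ROD cells at various compound concentrations for 24 h. Giant cells were counted microscopically and analysed by laser flow cytometry. The value is the concentration reducing giant cell number by 50%, as the mean of at least three experiments.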

Data set [2] deals with Human immunodeficiency virus 1. As to the kind of experiment: Inhibitory concentration for cytopathicity of HIV-1 (HTLV-IIIB) in CEM cells. The note with it: Human immunodeficiency virus 1, CCRF-CEM. The format is functional, organism-based. An outline of the steps: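 HIV-1 (HTLV-IIIB)-infected CEM cells were treated with the compounds. Cell viability was determined by a tetrazolium (XTT) assay. The 50% inhibitory concentration for cytopathicity is the mean of at least three experiments.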
In general terms: Protection from cytopathic effect is a common read-out in antiviral testing.

In data set [3] the test system is HuT78. Briefly: Inhibitory concentration that reduced the number of gaint cells by 50% between HIV-2 infected HUT-78 cells and uninfected MOLT-4 cells. The format is functional, cell-based. To be noted: Homo sapiens. An outline of the steps: as §1
Data set [4] has as its system Human immunodeficiency virus 1. As to the kind of experiment: Inhibitory concentration for cytopathicity of HIV-1 (HTLV-IIIB) in MT-4 cells. The format is functional, organism-based. To be noted: Human immunodeficiency virus 1, MT4.
Data set [5] deals with Human immunodeficiency virus 2. Briefly: Inhibitory concentration for cytopathicity of HIV-2 (LAV-2ROD) in MT-4 cells. The format is functional, organism-based. The note with it: Human immunodeficiency virus 2, MT4.
Data set [6] can be described thus: 50% cytotoxic concentrations for mock-infected MT-4 cells. The format is cell-based, MT4. The note with it: human. Put shortly:
(§2)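 Mock-infected MT-4 cells were exposed to the compounds. Viability was read by a tetrazolium (MTT) colorimetric method in 96-well microtrays. The value is the concentration that is 50% cytotoxic, given as the mean of at least three experiments.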

Data set [7] is described as follows: 50% cytotoxic concentrations for mock-infected MT-4 cells. The format is cell-based, MT4. To be noted: human. An outline of the steps: as §2
Data set [8] has as its system HuT78. Briefly: Inhibitory concentration that reduced the number of gaint cells by 50% between HIV-1 infected HUT-78 cells and uninfected MOLT-4 cells. The format is functional, cell-based. The note with it: Homo sapiens. An outline of the steps:
as §1

For data set [9], the system named is HuT78. Briefly: Inhibitory concentration that reduced the number of gaint cells by 50% between HIV-2 infected HUT-78 cells and uninfected MOLT-4 cells. The format is functional, cell-based. To be noted: Homo sapiens. Put shortly:
as §1

In the case of `O=C(O)c1cc(C(c2ccc(O)c(C(=O)O)c2)c2ccc(O)c(C(=O)O)c2)ccc1O`, the IC50 in the data set with HuT78 [1] is greater than 100 µg/mL; in [2], 32.5 µg/mL (≈ 76.6 µM); in the data set on HuT78 [3] it was 15 µg/mL (≈ 35.3 µM); in data set [4], greater than 100 µg/mL; in data set [5], 13 µg/mL (≈ 30.6 µM). Also, the CC50 in data set [6] was 256 µg/mL (≈ 603 µM).
On to `Cc1cc(Cc2cc(C)c(O)c(C(=O)O)c2)cc(C(=O)O)c1O`, for which the IC50 is 55.5 µg/mL (≈ 175 µM) in [2], greater than 100 µg/mL in [4] and greater than 100 µg/mL in data set [5]. This molecule also returned a CC50 in data set [6] greater than 100 µg/mL.
On to `Cc1cc(C(c2cc(C)c(O)c(C(=O)O)c2)c2cc(C)c(O)c(C(=O)O)c2)cc(C(=O)O)c1O`, for which the IC50 in the data set with HuT78 [1] is greater than 20 µg/mL; in [2], greater than 186 µg/mL; in the data set with HuT78 [3] it was greater than 20 µg/mL; in data set [4], 80 µg/mL (≈ 172 µM); in data set [5], 67 µg/mL (≈ 144 µM). The same molecule yielded a CC50 in data set [6] of 82 µg/mL (≈ 176 µM).
For `O=C(O)c1cc(Cc2cc(Br)c(O)c(C(=O)O)c2)cc(Br)c1O`, the IC50 in data set [4] and in [5] was greater than 100 µg/mL in each case. This molecule also yielded a CC50 in data set [7] greater than 100 µg/mL.
For `COC(=O)c1cc(C(c2ccc(O)c(C(=O)OC)c2)c2ccc(O)c(C(=O)OC)c2)ccc1O`, the IC50 was greater than 100 µg/mL in the data set with HuT78 [1]; greater than 78 µg/mL in [2]; greater than 100 µg/mL in the data set on HuT78 [3]; greater than 100 µg/mL in data set [4]; greater than 100 µg/mL in data set [5]. In data set [6], this molecule yielded a CC50 of 52 µg/mL (≈ 111 µM).
Take `O=C(O)c1cc(Cc2cc(C(=O)O)c(O)c3ccccc23)c2ccccc2c1O`: the IC50 is 20 µg/mL (≈ 51.5 µM) in data set [2]; 75 µg/mL (≈ 193 µM) in [4]; 79 µg/mL (≈ 203 µM) in data set [5]; greater than 20 µg/mL in the data set on HuT78 [8]; greater than 20 µg/mL with HuT78 [9]. The CC50 in data set [7] was found to be 73 µg/mL (≈ 188 µM).
Consider `O=C(O)c1cccc(Cc2cccc(C(=O)O)c2O)c1O`, for which the values for the IC50 in data set [2], in data set [4] and in [5] were greater than 125 µg/mL, greater than 100 µg/mL and greater than 100 µg/mL, respectively. Also, in data set [7], the CC50 is greater than 100 µg/mL.
`O=C(O)c1cc(Cc2ccc(O)c(C(=O)O)c2)ccc1O`: the IC50 in [2] was greater than 276 µg/mL; in [4], greater than 100 µg/mL; in data set [5], greater than 100 µg/mL. In data set [7], the half-maximal cytotoxic concentration (CC50) is greater than 100 µg/mL.
With `O=C(O)c1cc(Cc2cc(Cl)c(O)c(C(=O)O)c2)cc(Cl)c1O`, the IC50 in data set [2] was 117 µg/mL (≈ 328 µM); in data set [4], greater than 100 µg/mL; in data set [5], greater than 100 µg/mL. In data set [7], this molecule gave a CC50 greater than 100 µg/mL.
With `Cc1cc(C(O)(c2cc(C)c(O)c(C(=O)O)c2)c2cc(C)c(O)c(C(=O)O)c2)cc(C(=O)O)c1O`, the IC50 was greater than 205 µg/mL in data set [2], greater than 100 µg/mL in [4] and greater than 100 µg/mL in data set [5]. This molecule also registered a CC50 in data set [6] greater than 100 µg/mL.
Turning to `COC(=O)c1cc(C(c2cc(C)c(O)c(C(=O)OC)c2)c2cc(C)c(O)c(C(=O)OC)c2)cc(C)c1O`, the IC50 in data set [4] and in data set [5] was greater than 100 µg/mL in each case. In addition, in data set [6], the CC50 is greater than 100 µg/mL.
For the molecule `O=C(O)c1cc(Br)cc(Cc2cc(Br)cc(C(=O)O)c2O)c1O`, the IC50 in data set [2] was 72.1 µg/mL (≈ 162 µM); in [4], greater than 100 µg/mL; in data set [5] it was greater than 100 µg/mL. Moreover, in data set [7], the CC50 was greater than 100 µg/mL.
Regarding `O=S(=O)([O-])c1cc(Cl)cc(Cc2cc(Cl)cc(S(=O)(=O)[O-])c2O)c1O.[Na+].[Na+]`, the IC50 with HuT78 [1] is greater than 100 µg/mL; in data set [2], 123 µg/mL; in the data set with HuT78 [3] it was greater than 100 µg/mL; in data set [4], greater than 100 µg/mL; in data set [5], greater than 100 µg/mL. Also, in data set [6], the 50% cytotoxic concentration (CC50) was greater than 100 µg/mL.
For the molecule `COC(=O)c1cc(C(O)(c2ccc(O)c(C(=O)OC)c2)c2ccc(O)c(C(=O)OC)c2)ccc1O`, the IC50 was greater than 100 µg/mL with HuT78 [1]; greater than 78 µg/mL in data set [2]; greater than 100 µg/mL in the data set on HuT78 [3]; greater than 100 µg/mL in [4]; greater than 100 µg/mL in data set [5]. The same molecule came in with a CC50 in data set [6] of 66 µg/mL (≈ 137 µM).
In the case of `O=C(O)c1cc(C(O)(c2ccc(O)c(C(=O)O)c2)c2ccc(O)c(C(=O)O)c2)ccc1O`, the IC50 was greater than 100 µg/mL with HuT78 [1]; 50.4 µg/mL (≈ 114 µM) in data set [2]; 15 µg/mL (≈ 34.1 µM) in the data set on HuT78 [3]; greater than 100 µg/mL in data set [4]; 15 µg/mL (≈ 34.1 µM) in [5]. The molecule also registered a CC50 in data set [6] of 248 µg/mL (≈ 563 µM).
With `O=C(O)C1=CC(=C(c2ccc(O)c(C(=O)O)c2)c2ccc(O)c(C(=O)O)c2)C=CC1=O` [AURINTRICARBOXYLIC ACID], the IC50 in [2] was determined as 2.1 µg/mL (≈ 4.97 µM); with HuT78 [3], 4 µg/mL (≈ 9.47 µM); in data set [4], 1.1 µg/mL (≈ 2.6 µM); in [5], 0.85 µg/mL (≈ 2.01 µM). The same molecule displayed a CC50 in data set [6] of 280 µg/mL (≈ 663 µM).
`CC1=C/C(=C(/c2cc(C)c(O)c(C(=O)[O-])c2)c2c(Cl)ccc(S(=O)(=O)[O-])c2Cl)C=C(C(=O)[O-])C1=O.[Na+].[Na+].[Na+]` [CHROME AZUROL S] yielded an IC50 in data set [2] of 50.2 µg/mL.
